From ChEMBL document CHEMBL4613283, “Synthesis, Antiproliferative Effect, and Topoisomerase II Inhibitory Activity of 3-Methyl-2-phenyl-1H-indoles” (2020)
The source made the active and inactive calls. No cut-off for these calls is given here.

Test system: A2780
Assay: Induction of apoptosis in human A2780 cells assessed as depolarization of mitochondrial membrane potential at 50 uM incubated for 28 hrs by JC-1 staining based flow cytometry (reference value: 3.8 %)
Type: functional
Details: not given
Method in brief: (§1)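 A2780 cells exposed 28 h to increasing concentrations versus untreated control, stained with JC-1 and analysed by flow cytometry; mitochondrial potential read as red aggregate versus green monomer fluorescence; percentages of cells with polarized and depolarized mitochondria reported.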

Compound | Activity
Cc1c(-c2ccc(O)cc2)n(CCCOc2ccccc2)c2ccc(O)cc12 | 42.2%

Molecular target: DNA topoisomerase 2-alpha (Homo sapiens) (UniProt P11388)
Sequence (P11388 whole entry): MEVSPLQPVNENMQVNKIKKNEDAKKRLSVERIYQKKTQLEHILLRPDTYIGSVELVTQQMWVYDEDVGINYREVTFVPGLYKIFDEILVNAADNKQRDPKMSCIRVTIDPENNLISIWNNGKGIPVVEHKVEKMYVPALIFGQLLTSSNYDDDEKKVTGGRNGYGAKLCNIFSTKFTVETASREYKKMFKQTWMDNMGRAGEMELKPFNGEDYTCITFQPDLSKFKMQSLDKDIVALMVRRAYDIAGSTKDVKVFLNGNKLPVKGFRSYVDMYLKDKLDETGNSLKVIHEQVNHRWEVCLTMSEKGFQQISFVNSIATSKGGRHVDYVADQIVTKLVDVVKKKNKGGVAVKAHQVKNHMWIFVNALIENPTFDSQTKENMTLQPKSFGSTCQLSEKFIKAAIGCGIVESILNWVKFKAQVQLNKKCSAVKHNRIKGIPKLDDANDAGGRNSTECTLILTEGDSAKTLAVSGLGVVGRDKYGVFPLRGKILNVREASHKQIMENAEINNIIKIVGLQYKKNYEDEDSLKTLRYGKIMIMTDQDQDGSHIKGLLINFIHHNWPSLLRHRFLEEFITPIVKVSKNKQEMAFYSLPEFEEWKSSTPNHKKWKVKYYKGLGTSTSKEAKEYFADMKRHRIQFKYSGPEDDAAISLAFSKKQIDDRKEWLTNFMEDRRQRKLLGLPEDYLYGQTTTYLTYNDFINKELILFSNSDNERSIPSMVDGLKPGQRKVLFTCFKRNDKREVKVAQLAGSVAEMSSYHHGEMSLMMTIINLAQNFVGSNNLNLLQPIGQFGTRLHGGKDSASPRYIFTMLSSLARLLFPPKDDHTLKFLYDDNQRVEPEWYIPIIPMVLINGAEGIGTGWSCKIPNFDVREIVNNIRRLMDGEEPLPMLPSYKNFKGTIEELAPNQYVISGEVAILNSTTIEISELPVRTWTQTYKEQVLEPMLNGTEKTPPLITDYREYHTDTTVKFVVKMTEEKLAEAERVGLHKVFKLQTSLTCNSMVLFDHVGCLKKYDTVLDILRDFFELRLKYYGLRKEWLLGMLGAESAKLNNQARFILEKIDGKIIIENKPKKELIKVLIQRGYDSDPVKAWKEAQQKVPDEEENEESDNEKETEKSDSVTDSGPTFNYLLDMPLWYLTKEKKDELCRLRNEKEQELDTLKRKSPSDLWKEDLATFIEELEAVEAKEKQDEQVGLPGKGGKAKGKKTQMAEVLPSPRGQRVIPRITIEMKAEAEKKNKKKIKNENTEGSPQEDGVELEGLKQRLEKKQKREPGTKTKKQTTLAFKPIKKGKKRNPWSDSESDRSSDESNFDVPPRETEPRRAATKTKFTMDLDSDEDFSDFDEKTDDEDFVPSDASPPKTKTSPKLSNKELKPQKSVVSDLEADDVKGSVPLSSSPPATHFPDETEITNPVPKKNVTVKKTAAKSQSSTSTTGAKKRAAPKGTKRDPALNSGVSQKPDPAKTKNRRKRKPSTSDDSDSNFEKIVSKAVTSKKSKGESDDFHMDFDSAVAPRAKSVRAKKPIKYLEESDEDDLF
Assay: Inhibition of recombinant human topoisomerase 2 alpha-mediated relaxation of supercoiled pBR322 DNA at 50 uM incubated for 30 mins by ethidium bromide staining based agarose gel electrophoresis method relative to control
Details: not given
Method in brief: (§2)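 Supercoiled pBR322 plasmid incubated with human recombinant topoisomerase II without or with compound at 100 μM, or at 25 and 50 μM; m-AMSA 20 μM as reference; relaxation inhibition judged from electrophoretic pattern of supercoiled DNA versus relaxed topoisomers.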

Compound | inhibition
Cc1c(-c2ccc(O)cc2)n(CCCOc2ccccc2)c2ccc(O)cc12 | 100%

Test system: A2780
Assay: Induction of apoptosis in human A2780 cells assessed as decrease of mitochondrial membrane potential incubated for 28 hrs by JC-1 staining based flow cytometry
Details: not given

Compound | Activity
Cc1c(-c2ccc(O)cc2)n(CCCOc2ccccc2)c2ccc(O)cc12 | Dose-dependent effect

Molecular target: DNA topoisomerase 2-alpha (Homo sapiens) (UniProt P11388)
Assay: Inhibition of recombinant human topoisomerase 2 alpha-mediated relaxation of supercoiled pBR322 DNA at 100 uM incubated for 30 mins by ethidium bromide staining based agarose gel electrophoresis method
Details: not given
Method in brief: as §2

Compound | inhibition
CCCn1c(-c2ccc(O)c(O)c2)c(C)c2cc(O)ccc21 | Active
Cc1c(-c2ccc(O)cc2)n(CCCCOc2ccccc2)c2ccc(O)cc12 | Active
Cc1c(-c2ccc(O)c(O)c2)n(CCCOc2ccccc2)c2ccc(O)cc12 | Active
COc1ccc2c(c1)c(C)c(-c1ccc(OC)c(OC)c1)n2CCCCOc1ccccc1 | inactive
Cc1c(-c2ccc(O)cc2)n(CCCOc2ccccc2)c2ccc(O)cc12 | Active
CCCn1c(-c2ccc(O)cc2)c(C)c2cc(O)ccc21 | Active
Cc1c(-c2ccc(O)c(O)c2)n(C)c2ccc(O)cc12 | inactive
Cc1c(-c2ccc(O)cc2)n(CCOc2ccccc2)c2ccc(O)cc12 | Active
Cc1c(-c2ccc(O)c(O)c2)n(CCCCOc2ccccc2)c2ccc(O)cc12 | Active
CCOC(=O)Cn1c(-c2ccc(O)cc2)c(C)c2ccccc21 | inactive
Cc1c(-c2ccc(O)cc2)[nH]c2ccc(O)cc12 | Active
Cc1c(-c2ccc(O)cc2)n(CC(=O)O)c2ccccc12 | inactive
CCCn1c(-c2ccc(O)cc2)c(C)c2ccccc21 | inactive
Cc1c(-c2ccc(O)cc2)n(CCCCOc2ccccc2)c2ccccc12 | Active

Molecular target: DNA topoisomerase 2-alpha (Homo sapiens) (UniProt P11388)
Assay: Inhibition of recombinant human topoisomerase 2 alpha-mediated relaxation of supercoiled pBR322 DNA at 25 uM incubated for 30 mins by ethidium bromide staining based agarose gel electrophoresis method
Details: not given
Method in brief: as §2

Compound | inhibition
Cc1c(-c2ccc(O)cc2)n(CCCOc2ccccc2)c2ccc(O)cc12 | Active
Cc1c(-c2ccc(O)c(O)c2)[nH]c2ccc(O)cc12 | Active
Cc1c(-c2ccc(O)cc2)[nH]c2ccc(O)cc12 | inactive

Molecular target: DNA topoisomerase 2-alpha (Homo sapiens) (UniProt P11388)
Assay: Inhibition of recombinant human topoisomerase 2 alpha-mediated relaxation of supercoiled pBR322 DNA at 100 uM incubated for 30 mins by ethidium bromide staining based agarose gel electrophoresis method relative to control
Details: not given
Method in brief: as §2

Compound | inhibition
Cc1c(-c2ccc(O)c(O)c2)[nH]c2ccc(O)cc12 | 100%

Test system: A2780
Assay: Growth inhibition of human A2780 cells incubated for 72 hrs by trypan blue assay
Type: functional
Details: A2780, 72 h
Method in brief: (§3)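 HeLa, A2780 and MSTO-211H human tumor cells; GI50 taken as the concentration (μM) inhibiting growth of 50% of cells relative to an untreated control culture; mean ± SD of at least three independent experiments.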

Compound | GI50
Cc1ncsc1C(=O)Oc1ccc(-c2[nH]c3ccccc3c2C)cc1 | 13 µM
CCCn1c(-c2ccc(O)c(O)c2)c(C)c2cc(O)ccc21 | 8.4 µM
Cc1c(-c2ccc(O)cc2)n(CCCCOc2ccccc2)c2ccc(O)cc12 | 2 µM
Cc1c(-c2ccc(O)c(O)c2)n(CCCOc2ccccc2)c2ccc(O)cc12 | 7.4 µM
COc1ccc2c(c1)c(C)c(-c1ccc(OC)c(OC)c1)n2CCCCOc1ccccc1 | 17 µM
Cc1c(-c2ccc(O)cc2)n(CCCOc2ccccc2)c2ccc(O)cc12 | 2.2 µM
O=c1c(O)c(-c2ccc(O)c(O)c2)oc2cc(O)cc(O)c12 [QUERCETIN] | 19.7 µM
Cc1c(-c2ccc(O)c(O)c2)[nH]c2ccc(O)cc12 | 2.2 µM
CCCn1c(-c2ccc(O)cc2)c(C)c2cc(O)ccc21 | 2.3 µM
Cc1c(-c2ccc(O)c(O)c2)n(C)c2ccc(O)cc12 | 14 µM
Cc1c(-c2ccc(OC(=O)c3c[nH]cn3)cc2)[nH]c2ccccc12 | > 20 µM
COc1cc(NS(C)(=O)=O)ccc1Nc1c2ccccc2nc2ccccc12 [AMSACRINE] | 0.027 µM
Cc1c(-c2ccc(O)cc2)n(CCOc2ccccc2)c2ccc(O)cc12 | 4.7 µM
Cc1c(-c2ccc(O)cc2)[nH]c2ccccc12 | > 20 µM
Cc1c(-c2ccc(O)c(O)c2)n(CCCCOc2ccccc2)c2ccc(O)cc12 | 4.3 µM
CCOC(=O)Cn1c(-c2ccc(O)cc2)c(C)c2ccccc21 | 13 µM
Cc1c(-c2ccc(O)cc2)[nH]c2ccc(O)cc12 | 11 µM
Cc1c(-c2ccc(O)cc2)n(CC(=O)O)c2ccccc12 | > 20 µM
CCCn1c(-c2ccc(O)cc2)c(C)c2ccccc21 | 9 µM
Cc1c(-c2ccc(O)cc2)n(CCCCOc2ccccc2)c2ccccc12 | 3.1 µM

Test system: A2780
Assay: Induction of apoptosis in human A2780 cells assessed as polarization of mitochondrial membrane potential at 50 uM incubated for 28 hrs by JC-1 staining based flow cytometry (reference value: 96.1 %)
Type: functional
Details: not given
Method in brief: as §1

Compound | Activity
Cc1c(-c2ccc(O)cc2)n(CCCOc2ccccc2)c2ccc(O)cc12 | 57.7%

Molecular target: DNA topoisomerase 2-alpha (Homo sapiens) (UniProt P11388)
Assay: Inhibition of recombinant human topoisomerase 2 alpha-mediated relaxation of supercoiled pBR322 DNA at 50 uM incubated for 30 mins by ethidium bromide staining based agarose gel electrophoresis method
Details: not given
Method in brief: as §2

Compound | inhibition
Cc1c(-c2ccc(O)cc2)n(CCCOc2ccccc2)c2ccc(O)cc12 | Active
Cc1c(-c2ccc(O)c(O)c2)[nH]c2ccc(O)cc12 | Active
Cc1c(-c2ccc(O)cc2)[nH]c2ccc(O)cc12 | inactive

Test system: A2780
Assay: Induction of apoptosis in human A2780 cells assessed as polarization of mitochondrial membrane potential at 10 uM incubated for 28 hrs by JC-1 staining based flow cytometry (reference value: 96.1 %)
Type: functional
Details: not given
Method in brief: as §1

Compound | Activity
Cc1c(-c2ccc(O)cc2)n(CCCOc2ccccc2)c2ccc(O)cc12 | 87%

Test system: A2780
Assay: Induction of apoptosis in human A2780 cells assessed as depolarization of mitochondrial membrane potential at 10 uM incubated for 28 hrs by JC-1 staining based flow cytometry (reference value: 3.8 %)
Type: functional
Details: not given
Method in brief: as §1

Compound | Activity
Cc1c(-c2ccc(O)cc2)n(CCCOc2ccccc2)c2ccc(O)cc12 | 12.6%

Test system: MSTO-211H
Assay: Growth inhibition of human MSTO-211H cells incubated for 72 hrs by trypan blue assay
Type: functional
Details: not given
Method in brief: as §3

Compound | GI50
Cc1ncsc1C(=O)Oc1ccc(-c2[nH]c3ccccc3c2C)cc1 | > 20 µM
CCCn1c(-c2ccc(O)c(O)c2)c(C)c2cc(O)ccc21 | > 20 µM
Cc1c(-c2ccc(O)cc2)n(CCCCOc2ccccc2)c2ccc(O)cc12 | 2.9 µM
Cc1c(-c2ccc(O)c(O)c2)n(CCCOc2ccccc2)c2ccc(O)cc12 | 7.1 µM
COc1ccc2c(c1)c(C)c(-c1ccc(OC)c(OC)c1)n2CCCCOc1ccccc1 | 13 µM
Cc1c(-c2ccc(O)cc2)n(CCCOc2ccccc2)c2ccc(O)cc12 | 2.4 µM
O=c1c(O)c(-c2ccc(O)c(O)c2)oc2cc(O)cc(O)c12 [QUERCETIN] | > 20 µM
Cc1c(-c2ccc(O)c(O)c2)[nH]c2ccc(O)cc12 | > 20 µM
CCCn1c(-c2ccc(O)cc2)c(C)c2cc(O)ccc21 | 2.9 µM
Cc1c(-c2ccc(O)c(O)c2)n(C)c2ccc(O)cc12 | > 20 µM
Cc1c(-c2ccc(OC(=O)c3c[nH]cn3)cc2)[nH]c2ccccc12 | > 20 µM
COc1cc(NS(C)(=O)=O)ccc1Nc1c2ccccc2nc2ccccc12 [AMSACRINE] | 0.019 µM
Cc1c(-c2ccc(O)cc2)n(CCOc2ccccc2)c2ccc(O)cc12 | 7.6 µM
Cc1c(-c2ccc(O)cc2)[nH]c2ccccc12 | > 20 µM
Cc1c(-c2ccc(O)c(O)c2)n(CCCCOc2ccccc2)c2ccc(O)cc12 | 3.4 µM
CCOC(=O)Cn1c(-c2ccc(O)cc2)c(C)c2ccccc21 | > 20 µM
Cc1c(-c2ccc(O)cc2)[nH]c2ccc(O)cc12 | > 20 µM
Cc1c(-c2ccc(O)cc2)n(CC(=O)O)c2ccccc12 | > 20 µM
CCCn1c(-c2ccc(O)cc2)c(C)c2ccccc21 | 7.1 µM
Cc1c(-c2ccc(O)cc2)n(CCCCOc2ccccc2)c2ccccc12 | 3.3 µM

Test system: HeLa
Assay: Growth inhibition of human HeLa cells incubated for 72 hrs by trypan blue assay
Type: functional
Details: not given
Method in brief: as §3

Compound | GI50
Cc1ncsc1C(=O)Oc1ccc(-c2[nH]c3ccccc3c2C)cc1 | > 20 µM
CCCn1c(-c2ccc(O)c(O)c2)c(C)c2cc(O)ccc21 | > 20 µM
Cc1c(-c2ccc(O)cc2)n(CCCCOc2ccccc2)c2ccc(O)cc12 | 4 µM
Cc1c(-c2ccc(O)c(O)c2)n(CCCOc2ccccc2)c2ccc(O)cc12 | 18 µM
COc1ccc2c(c1)c(C)c(-c1ccc(OC)c(OC)c1)n2CCCCOc1ccccc1 | > 20 µM
Cc1c(-c2ccc(O)cc2)n(CCCOc2ccccc2)c2ccc(O)cc12 | 4.4 µM
O=c1c(O)c(-c2ccc(O)c(O)c2)oc2cc(O)cc(O)c12 [QUERCETIN] | 17.7 µM
Cc1c(-c2ccc(O)c(O)c2)[nH]c2ccc(O)cc12 | > 20 µM
CCCn1c(-c2ccc(O)cc2)c(C)c2cc(O)ccc21 | 7.9 µM
Cc1c(-c2ccc(O)c(O)c2)n(C)c2ccc(O)cc12 | > 20 µM
Cc1c(-c2ccc(OC(=O)c3c[nH]cn3)cc2)[nH]c2ccccc12 | > 20 µM
COc1cc(NS(C)(=O)=O)ccc1Nc1c2ccccc2nc2ccccc12 [AMSACRINE] | 0.031 µM
Cc1c(-c2ccc(O)cc2)n(CCOc2ccccc2)c2ccc(O)cc12 | 15 µM
Cc1c(-c2ccc(O)cc2)[nH]c2ccccc12 | > 20 µM
Cc1c(-c2ccc(O)c(O)c2)n(CCCCOc2ccccc2)c2ccc(O)cc12 | 10 µM
CCOC(=O)Cn1c(-c2ccc(O)cc2)c(C)c2ccccc21 | > 20 µM
Cc1c(-c2ccc(O)cc2)[nH]c2ccc(O)cc12 | 16 µM
Cc1c(-c2ccc(O)cc2)n(CC(=O)O)c2ccccc12 | > 20 µM
CCCn1c(-c2ccc(O)cc2)c(C)c2ccccc21 | > 20 µM
Cc1c(-c2ccc(O)cc2)n(CCCCOc2ccccc2)c2ccccc12 | 11 µM

Test system: A2780
Assay: Induction of apoptosis in human A2780 cells assessed as increase in sub-G0 accumulation at 50 uM incubated for 28 hrs by propidium iodide staining based flow cytometry relative to control
Type: functional
Details: not given
Method in brief: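 A2780 cells treated 28 h at 10 and 50 μM alongside untreated control, stained with propidium iodide, DNA content per cell measured by flow cytometry; apoptotic fraction taken as sub-G0 (hypodiploid) peak.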

Compound | Activity
Cc1c(-c2ccc(O)cc2)n(CCCOc2ccccc2)c2ccc(O)cc12 | 30%
